Measurements from article PMC11439923 (Scientific Reports, 2024).

Columns and labels:
V-ATPase activity = assay: LysoTracker Red staining; type: cell-based, human; conditions: Cal-27 and FaDu; 0.1 µM; 24 h
How it was run: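 Cal-27 and FaDu plated 8 × 10^3 cells/well in black 96-well plates for 24 h. Treated 24 h with test compound (0.1, 1, 2 µM) or 0.1 µM bafilomycin A1. LysoTracker 2 h, immediate fixation in 4% paraformaldehyde 20 min, DAPI 30 min at room temperature. Lysosomal fluorescence intensity quantified by high-content imaging.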

cathepsin D (CTSD) = assay: Western blot of cathepsin D; type: cell-based, human; conditions: 36 h, ECDD-S18 0.1, 1, 2 µM, bafilomycin A1 0.1 µM, vs DMSO
How it was run: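 Cal-27 or FaDu seeded 5 × 10^5 cells per 60 mm dish for 24 h, treated 36 h with test compound (0.1, 1, 2 µM), 0.1 µM bafilomycin A1 or DMSO. RIPA lysates run on SDS-PAGE, transferred to PVDF, blocked in 5% milk 1 h. Probed overnight at 4 °C for pro/mature cathepsin D, N-cadherin, GAPDH; HRP secondary, ECL on film. Densitometry normalised to GAPDH, fold change versus untreated.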

CTSD mRNA = assay: Quantitative RT-PCR of CTSD; type: cell-based, human; conditions: 36 h, ECDD-S18 0.1, 1, 2 µM, bafilomycin A1 0.1 µM, vs DMSO
[1] = tested on: E-cadherin mRNA and protein; assay: E-cadherin expression; type: cell-based, human; conditions: Cal-27 and FaDu; 36 h; ECDD-S18 0.1, 1, 2 µM, bafilomycin A1 0.1 µM
[2] = tested on: HNSCC cell lines (FaDu, Cal-27, and Ca9-22); assay: Cell viability assay; type: cell-based, human; conditions: Cal-27 and FaDu; 1 µM single agent; 48 and 72 h; MTT
How it was run: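 Seeded 8 × 10^3 cells/well in 10% FBS medium: MEM for Ca9-22; high-glucose DMEM for FaDu, Cal-27, HaCaT; DMEM/F12 for HK-2. Grown 24 h at 37 °C, 5% CO2, then dosed 24, 48 or 72 h: derivatives 0.001–20 µM, parent glycoside and platinum reference 0.01–50 µM. MTT 0.5 mg/ml 4 h, formazan dissolved in DMSO, A570. IC50 by nonlinear regression. Triplicate, ≥3 independent experiments.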

FaDu spheroids = assay: Three-dimensional culture, spheroid live/dead staining; type: cell-based, human; conditions: 50 µM cisplatin, 72 h
How it was run: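 FaDu seeded 500 cells/well in U-bottom ultralow-attachment plates, spheroids formed over 72 h at 37 °C, 5% CO2. Spheroids exposed 72 h to a concentration series of test compound or platinum reference. Stained 1 h with Hoechst 33342 (live) and ethidium homodimer-1 (dead), imaged by high-content system. Read-out: Hoechst/EthD-1 mean fluorescence intensity ratio. One-way ANOVA with Tukey's test.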

healthy mice = conditions: cited from earlier work

CO/C1=C\C(C)=C\[C@@H](C)[C@@H](O)[C@@H](C)C/C(C)=C/C=C/[C@H](OC)[C@@H]([C@@H](C)[C@@H](O)[C@H](C)[C@@]2(O)C[C@@H](O)[C@H](C)[C@@H](C(C)C)O2)OC1=O [bafilomycin A1]
LysoTracker red fluorescence intensity relative to DMSO control (V-ATPase activity): significantly decreased
protein expression of mature CTSD (cathepsin D (CTSD); Cal-27): downregulated
protein expression of mature CTSD (cathepsin D (CTSD); FaDu): downregulated
mRNA expression of CTSD (CTSD mRNA; Cal-27): significantly decreased
mRNA expression of CTSD (CTSD mRNA; FaDu): significantly decreased
expression of E-cadherin mRNA and protein [1]: no effect

N.N.[Cl][Pt][Cl] [Cisplatin]
cell viability [2]: slight suppression
Live/dead cell ratio (Hoechst 33342 to EthD-1) (FaDu spheroids): significantly reduced
WBC and RBC levels (healthy mice): marked decrease
body weight loss (healthy mice): 30–40%
